From article PMC7807167 (Methods (San Diego, Calif.), 2021)
Where two headings read alike, the source gives them in different places.

Assays:
SARS-CoV-2/MT020880 [1] = format: cell-based; conditions: for IC50_Viral Entry blocking assay: ‘Very wide’ = some activity at high concentrations too staggering to plot
SARS-CoV-2/MT020880 [2] = format: cell-based; conditions: for IC-50_Viral Spread assay: ‘Very wide’ = some activity at high concentrations too staggering to plot
SARS-CoV-2 = format: cell-based; conditions: for inhibitory activity against SARS-CoV-2: concentration range tested; for anti-SARS-CoV-2 activity at 25 µM: Fig 6, Fig 7
ATCC Vero E6 cells = conditions: for Cytotoxicity: Vero E6, tested range up to 50 μM
3CLpro [3] = target: T1, 3CLpro (Severe acute respiratory syndrome coronavirus 2, UniProt P0DTD1); assay: Preliminary compound screening for 3CLpro inhibitors; format: biochemical, SARS-CoV-2; conditions: four concentrations, 1–50 µM, 3CLpro 0.4 µM, TVLQ-AMC 40 µM
Summary of the method: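 Duplicate wells, 25 °C. Test compound (1–50 µM) or DMSO (0 µM) preincubated about 5 min with 3CLpro (0.4 µM) in Tris-HCl pH 7.3, 1 mM EDTA. Started with TVLQ-AMC (40 µM), shaken 5 s, emission 440 nm (excitation 364 nm) read 1 min–3 h. Controls: 6–8 DMSO wells, 2 no-enzyme wells. Two replicate screens; emission normalized to 0 µM at 3 h.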

3CLpro [4] = target: T1, 3CLpro; assay: 3CLpro enzyme inhibition assay; format: biochemical, SARS-CoV-2
Summary of the method: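 Inhibitor (0–1000 µM) preincubated about 5 min with 3CLpro (0.4 µM) in Tris-HCl pH 7.3, 1 mM EDTA, triplicate, 25 °C. Started with TVLQ-AMC (40 µM) at fixed concentration, shaken 5 s. Fluorescence (excitation 364 nm) read continuously over time.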

## OC[C@H]1O[C@@H](O[C@@H]2[C@@H](CO)OC(O)(CO)[C@H]2O)[C@H](O)[C@@H](O)[C@H]1O (mixture of isomers) [Lactulose]
SARS-CoV-2/MT020880 [1]
  IC50_Viral Entry blocking assay: nil
SARS-CoV-2/MT020880 [2]
  IC-50_Viral Spread assay: nil
SARS-CoV-2
  inhibitory activity against SARS-CoV-2: no observed inhibitory activity
ATCC Vero E6 cells
  Cytotoxicity: Nontoxic within tested conc. range

## NCC[C@H](O)C(=O)N[C@@H]1C[C@H](N)[C@@H](O[C@H]2O[C@H](CN)[C@@H](O)[C@H](O)[C@H]2O)[C@H](O)[C@H]1O[C@H]1O[C@H](CO)[C@@H](O)[C@H](N)[C@H]1O [Amikacin hydrate]
SARS-CoV-2/MT020880 [1]
  IC50_Viral Entry blocking assay: (Very wide)
SARS-CoV-2/MT020880 [2]
  IC-50_Viral Spread assay: (Very wide)
ATCC Vero E6 cells
  Cytotoxicity: Nontoxic within tested conc. range

## [H]/N=C(/N)SCCCn1cc(C2=C(c3cn(C)c4ccccc34)C(=O)NC2=O)c2ccccc21 [Bisindolylmaleimide IX]
3CLpro [3]
  activity in 3CLpro screening (rate of substrate cleavage): significant activity
3CLpro [4]
  IC50: 114 ± 5.2 µM
ATCC Vero E6 cells
  Cytotoxicity: Nontoxic within tested conc. range

## O=C(CCCN1CCC(O)(c2ccc(Cl)cc2)CC1)c1ccc(F)cc1 [Haloperidol]
SARS-CoV-2
  anti-SARS-CoV-2 activity at 25 µM: 9.8%
3CLpro [3]
  activity in 3CLpro screening (rate of substrate cleavage): very mild activity
ATCC Vero E6 cells
  Cytotoxicity: Non-toxic within tested conc. range

## COCC(=O)Nc1c(I)c(C(=O)NCC(O)CO)c(I)c(C(=O)N(C)CC(O)CO)c1I (stereo not shown) [Iopromide]
SARS-CoV-2/MT020880 [1]
  IC50_Viral Entry blocking assay: nil
SARS-CoV-2/MT020880 [2]
  IC-50_Viral Spread assay: nil
SARS-CoV-2
  inhibitory activity against SARS-CoV-2: no observed inhibitory activity
ATCC Vero E6 cells
  Cytotoxicity: Nontoxic within tested conc. range

## NC[C@@H]1O[C@H](O[C@H]2[C@@H](O)[C@H](O[C@@H]3[C@@H](O)[C@H](N)C[C@H](N)[C@H]3O[C@H]3O[C@H](CO)[C@@H](O)[C@H](O)[C@H]3N)O[C@@H]2CO)[C@H](N)[C@@H](O)[C@@H]1O [Paromomycin]
SARS-CoV-2/MT020880 [2]
  IC-50_Viral Spread assay: (Very wide)
SARS-CoV-2
  anti-SARS-CoV-2 activity at 25 µM: 2.3%
ATCC Vero E6 cells
  Cytotoxicity: Nontoxic within tested conc. range

## C[C@@H]1O[C@@H](OC[C@H]2O[C@@H](Oc3c(-c4ccc(OCCO)c(OCCO)c4)oc4cc(OCCO)cc(O)c4c3=O)[C@H](O)[C@@H](O)[C@@H]2O)[C@H](O)[C@H](O)[C@H]1O [Troxerutin]
SARS-CoV-2/MT020880 [1]
  IC50_Viral Entry blocking assay: (Very wide)
SARS-CoV-2/MT020880 [2]
  IC-50_Viral Spread assay: (Very wide)
SARS-CoV-2
  anti-SARS-CoV-2 activity at 25 µM: 2.8%
ATCC Vero E6 cells
  Cytotoxicity: Nontoxic within tested conc. range

## Ivermectin
SARS-CoV-2/MT020880 [1]; viral entry assay, 50 µM
  Percent inhibition at 50 µM: 99%
SARS-CoV-2/MT020880 [2]
  Percent inhibition at 50 µM: 46%
ATCC Vero E6 cells; ATCC E6 Vero cells, number of nuclei counted
  concentration with high cytotoxicity: > 16.67 µM
ATCC Vero E6 cells
  Cytotoxicity: Toxic above 50 µM
